Converted amounts (≈) assume the structure as drawn. The source made the active and inactive calls. The rule behind the calls is not given here.
What was measured:
Human alphaherpesvirus 2 = assay: Antiviral activity against HSV-2 G infected in HEL cells assessed as inhibition of virus-induced cytopathicity; assay type: functional, organism-based; details: strain G
Outline: (§1)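 Confluent monolayers (HEL, Vero, HeLa or CrFK, as applicable) were inoculated with 100 CCID50 of virus, with 1 CCID50 being the dose that infects 50% of cultures. Infection ran in the presence of varying compound concentrations. Inhibition of virus-induced cytopathicity was scored against infected cultures left untreated.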

Human alphaherpesvirus 1 [1] = assay: Antiviral activity against HSV-1 KOS infected in HEL cells assessed as inhibition of virus-induced cytopathicity; assay type: functional, organism-based; outline: as §1
[2] = Solubility of the compound in octanol at pH 7.4 by HPLC analysis; assay type: physicochemical
[3] = n-octanol-PBS buffer distribution coefficient, log D of the compound at pH 7.4 after 24 hrs by HPLC analysis; assay type: physicochemical
[4] = Aqueous solubility of the compound in PBS buffer at pH 7.4 after 24 hrs by HPLC analysis; assay type: physicochemical; details: pH 7.4, 24 h
[5] = Selectivity index, ratio of CC50 for cat CRFK cells to IC50 for chloroquine-resistant asexual erythrocytic stage of Plasmodium falciparum Dd2; assay type: functional
Outline: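 Ratio of CRFK CC50 (μM) to Dd2 IC50 […]. CC50 is the 50% cytotoxic concentration in feline kidney CRFK cells, measured as cell viability by colorimetric formazan-based MTS assay. Dd2 IC50 is from the parasite LDH growth-inhibition assay.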

[6] = Cytotoxicity against cat CRFK cells assessed as cell viability by MTS assay; assay type: cell-based, Felis catus
Outline: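 CRFK cells were exposed to varying sample concentrations. Cell viability was measured with the colorimetric formazan-based MTS assay, and the 50% cytotoxic concentration (CC50) was derived from it.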

[7] = Cytotoxicity against human HeLa cells assessed as alteration of cell morphology by microscopic analysis; assay type: cell-based; details: read-out: MIC
Outline: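 Cells (Vero, HEL, MDCK or HeLa) were exposed to a range of sample concentrations. The value reported is the concentration required to cause a microscopically detectable alteration of normal cell morphology.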

Plasmodium falciparum [8] = assay: Antiplasmodial activity against chloroquine-resistant asexual erythrocytic stage of Plasmodium falciparum Dd2 assessed as parasite growth inhibition by lactate dehydrogenase assay; assay type: functional, organism-based
Outline: (§2)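 Parasite lactate dehydrogenase assay (modified Makler method). Samples held as 20 mg/mL stocks in DMSO, diluted on test day. Full dose-response: starting at 10 μg/mL, 2-fold serial dilution in complete medium over 10 concentrations down to 0.02 μg/mL. Chloroquine, artesunate and MMV390048 served as references. IC50 from nonlinear dose-response curve fitting; mean of three independent experiments.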

Plasmodium falciparum [9] = assay: Antiplasmodial activity against chloroquine-sensitive asexual erythrocytic stage of Plasmodium falciparum D10 assessed as parasite growth inhibition by lactate dehydrogenase assay; assay type: functional, organism-based; outline: as §2
Felid alphaherpesvirus 1 = assay: Antiviral activity against Feline herpesvirus infected in cat CRFK cells assessed as inhibition of virus-induced cytopathicity; assay type: functional, organism-based; outline: as §1
Feline coronavirus = assay: Antiviral activity against Feline coronavirus infected in cat CRFK cells assessed as inhibition of virus-induced cytopathicity; assay type: functional, organism-based; outline: as §1
Human alphaherpesvirus 3 = assay: Antiviral activity against Varicella-zoster virus infected in HEL cells assessed as inhibition of virus-induced cytopathicity; assay type: functional, organism-based
Human betaherpesvirus 5 [10] = assay: Antiviral activity against Cytomegalovirus Davis infected in HEL cells assessed as inhibition of virus-induced cytopathicity; assay type: functional, organism-based
Human betaherpesvirus 5 [11] = assay: Antiviral activity against Cytomegalovirus AD169 infected in HEL cells assessed as inhibition of virus-induced cytopathicity; assay type: functional, organism-based
[12] = system: Respiratory syncytial virus; assay: Antiviral activity against Respiratory syncytial virus infected in human HeLa cells assessed as inhibition of virus-induced cytopathicity; assay type: functional, organism-based; outline: as §1
Coxsackievirus B4 [13] = assay: Antiviral activity against Coxsackievirus B4 infected in human HeLa cells assessed as inhibition of virus-induced cytopathicity; assay type: functional, organism-based; outline: as §1
Influenza A virus H3N2 = assay: Antiviral activity against Influenza A virus H3N2 infected in MDCK cells assessed as inhibition of virus-induced cytopathicity; assay type: functional, organism-based
Outline: (§3)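 Confluent monolayers in 96-well plates were inoculated with 100 CCID50 of virus in the presence of varying concentrations of compound. Read-out was inhibition of virus-induced cytopathicity, compared with untreated infected cultures. Cytotoxicity was judged microscopically or by MTT viability staining.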

[14] = system: Vesicular stomatitis virus; assay: Antiviral activity against Vesicular stomatitis virus infected in human HeLa cells assessed as inhibition of virus-induced cytopathicity; assay type: functional, organism-based; outline: as §3
Influenza A virus = assay: Antiviral activity against influenza A virus H1N1 infected in MDCK cells assessed as inhibition of virus-induced cytopathicity; assay type: functional, organism-based; outline: as §3
Punta Toro virus = assay: Antiviral activity against Punta Toro virus infected in African green monkey Vero cells assessed as inhibition of virus-induced cytopathicity; assay type: functional, organism-based; outline: as §1
Coxsackievirus B4 [15] = assay: Antiviral activity against Coxsackievirus B4 infected in African green monkey Vero cells assessed as inhibition of virus-induced cytopathicity; assay type: functional, organism-based; outline: as §1
Sindbis virus = assay: Antiviral activity against Sindbis virus infected in African green monkey Vero cells assessed as inhibition of virus-induced cytopathicity; assay type: functional, organism-based
[16] = system: Mammalian orthoreovirus 1; assay: Antiviral activity against Reovirus 1 infected in African green monkey Vero cells assessed as inhibition of virus-induced cytopathicity; assay type: functional, organism-based; outline: as §1
Human respirovirus 3 = assay: Antiviral activity against parainfluenza virus 3 infected in African green monkey Vero cells assessed as inhibition of virus-induced cytopathicity; assay type: functional, organism-based; outline: as §1
Human alphaherpesvirus 1 [17] = assay: Antiviral activity against thymidine kinase-negative acyclovir-resistant HSV-1 KOS infected in HEL cells assessed as inhibition of virus-induced cytopathicity; assay type: functional, organism-based; outline: as §3
[18] = system: Vesicular stomatitis virus; assay: Antiviral activity against Vesicular stomatitis virus infected in HEL cells assessed as inhibition of virus-induced cytopathicity; assay type: functional, organism-based; outline: as §3
Vaccinia virus = assay: Antiviral activity against Vaccinia virus infected in HEL cells assessed as inhibition of virus-induced cytopathicity; assay type: functional, organism-based; details: Orthopoxvirus vaccinia; outline: as §3

| Structure (SMILES) | inhibition (Human alphaherpesvirus 2) | inhibition (Human alphaherpesvirus 1 [1]) | solubility [2] | logD at 24 h [3] | solubility [4] | Ratio CC50/IC50 [5] | CC50 [6] | MCC [7] | IC50 (Plasmodium falciparum [8]) | IC50 (Plasmodium falciparum [9]) | inhibition (Felid alphaherpesvirus 1) | inhibition (Feline coronavirus) | inhibition (Human alphaherpesvirus 3) | inhibition (Human betaherpesvirus 5 [10]) | inhibition (Human betaherpesvirus 5 [11]) | inhibition [12] | inhibition (Coxsackievirus B4 [13]) | inhibition (Influenza A virus H3N2) | inhibition [14] | inhibition (Influenza A virus) | other results |
| --- | --- | --- | --- | --- | --- | --- | --- | --- | --- | --- | --- | --- | --- | --- | --- | --- | --- | --- | --- | --- | --- |
| Clc1ccc2c(NCCCNc3ccnc(N4CCOCC4)n3)ccnc2c1 | inactive | inactive | 1.27 µM (≈ 0.507 µg/mL) | 0.363 | 0.55 µM (≈ 0.219 µg/mL) | >247 | > 100000 nM | 100 µM | 404 nM | 70 nM | inactive | inactive | inactive | inactive | inactive | inactive | inactive | inactive | inactive | inactive | inhibition (Punta Toro virus): inactive; inhibition (Coxsackievirus B4 [15]): inactive; inhibition (Sindbis virus): inactive; inhibition [16]: inactive; inhibition (Human respirovirus 3): inactive; inhibition (Human alphaherpesvirus 1 [17]): inactive; inhibition [18]: inactive; inhibition (Vaccinia virus): inactive |
| Clc1ccc2c(NCCNc3nccc(Cl)n3)ccnc2c1 | inactive | inactive | 2.85 µM (≈ 0.952 µg/mL) | 0.501 | 0.9 µM (≈ 0.301 µg/mL) | >12.53 | > 100000 nM | > 100 µM | 7680 nM | 2510 nM | inactive | inactive | inactive | inactive | inactive | inactive | inactive | inactive | inactive | inactive | inhibition (Punta Toro virus): inactive; inhibition (Coxsackievirus B4 [15]): inactive; inhibition (Sindbis virus): inactive; inhibition [16]: inactive; inhibition (Human respirovirus 3): inactive; inhibition (Human alphaherpesvirus 1 [17]): inactive; inhibition [18]: inactive; inhibition (Vaccinia virus): inactive |
| Clc1ccc2c(NCCCNc3ccnc(N4CCCCC4)n3)ccnc2c1 | inactive | inactive | 2.02 µM (≈ 0.802 µg/mL) | 0.801 | 0.32 µM (≈ 0.127 µg/mL) | 334 | 55000 nM | 20 µM | 166 nM | 65.5 nM | inactive | inactive | inactive | inactive | inactive | inactive | inactive | inactive | inactive | inactive | inhibition (Punta Toro virus): inactive; inhibition (Coxsackievirus B4 [15]): inactive; inhibition (Sindbis virus): inactive; inhibition [16]: inactive; inhibition (Human respirovirus 3): inactive; inhibition (Human alphaherpesvirus 1 [17]): inactive; inhibition [18]: inactive; inhibition (Vaccinia virus): inactive |

Source: ChEMBL document CHEMBL3112527, “Quinoline-pyrimidine hybrids: synthesis, antiplasmodial activity, SAR, and mode of action studies” (J Med Chem, 2014)
